A word on the IC50: it is the concentration that inhibits the measured activity by half. A lower IC50 goes with inhibition by little substance.

The target in experiment [1] is T1, DNA topoisomerase 1 (Homo sapiens) (UniProt P11387).
T1 sequence (whole entry): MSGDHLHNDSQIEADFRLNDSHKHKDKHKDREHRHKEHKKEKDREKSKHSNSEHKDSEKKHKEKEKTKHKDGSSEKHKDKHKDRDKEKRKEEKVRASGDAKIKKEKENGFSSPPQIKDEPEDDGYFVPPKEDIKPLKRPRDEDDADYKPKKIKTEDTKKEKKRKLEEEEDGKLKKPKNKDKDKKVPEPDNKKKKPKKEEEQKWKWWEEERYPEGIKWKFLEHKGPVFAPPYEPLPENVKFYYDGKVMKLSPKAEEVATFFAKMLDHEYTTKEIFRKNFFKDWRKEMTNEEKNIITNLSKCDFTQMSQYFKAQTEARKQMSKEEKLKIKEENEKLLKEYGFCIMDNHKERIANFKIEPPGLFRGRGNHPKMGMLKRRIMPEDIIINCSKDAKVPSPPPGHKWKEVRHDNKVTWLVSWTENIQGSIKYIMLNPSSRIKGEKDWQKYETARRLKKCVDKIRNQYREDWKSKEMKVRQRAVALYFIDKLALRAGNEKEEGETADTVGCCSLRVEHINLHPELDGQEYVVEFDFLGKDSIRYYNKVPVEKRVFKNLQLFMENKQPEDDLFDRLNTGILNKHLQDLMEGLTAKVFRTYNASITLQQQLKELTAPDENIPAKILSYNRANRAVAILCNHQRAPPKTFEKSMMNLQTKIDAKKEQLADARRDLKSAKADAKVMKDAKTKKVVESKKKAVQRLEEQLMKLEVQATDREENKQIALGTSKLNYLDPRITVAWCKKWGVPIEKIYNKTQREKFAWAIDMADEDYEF
Description: Inhibition of human topoisomerase 1 mediated DNA cleavage assessed as effective drug concentration causing 10% YepG plasmid cleavage relative to camptothecin. Conditions: in the assay text read “relative to topotecan” for “relative to camptothecin”. The gist of the method: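 Stopped with SDS and proteinase K, 1 h at 37 °C. Alkali-denatured with NaOH/EDTA/sucrose/bromophenol blue, then run on neutral agarose gel.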

The nature of experiment [2]: Cytotoxicity against human RPMI8402 cells after MTT assay. The format is functional, cell-based. As to conditions: RPMI 8402. The gist of the method: (§1)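 Suspension cultures at 37 °C, 5% CO2, in RPMI with 10% heat-inactivated FBS, 2 mM L-glutamine, penicillin and streptomycin. Continuous 4-day exposure to a range of drug concentrations, then MTT read-out to give IC50. Drug-free control included. At least two runs, six replicate wells each.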

The nature of experiment [3]: Cytotoxicity against camptothecin-resistant human CPT-K5 cells after MTT assay. The class given is functional, cell-based. The gist of the method:
as §1

In experiment [4] the test system is P388. Description: Cytotoxicity against mouse P388 cells after MTT assay. The class given is functional, cell-based. The essentials: as §1
In general terms: Tetrazolium assays rely on reduction of a dye to a coloured formazan, in cell work by metabolically active cells.

The nature of experiment [5]: Cytotoxicity against camptothecin-resistant and TOP1 deficient mouse P388/CPT45 cells after MTT assay. As to conditions: P388CPT45. The class given is functional, cell-based. The essentials: as §1
Experiment [6] can be described thus: Cytotoxicity against human KB3-1 cells after MTT assay. The class given is functional, cell-based. As to conditions: KB 3-1. The essentials: (§2)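 IC50 after continuous 4-day exposure to varying drug concentrations, with MTT read at the end of day 4. A drug-free control was included. At least two runs, each in six replicate wells.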
The nature of experiment [7]: Cytotoxicity against multidrug resistant human KBV-1 cells overexpressing MDR1 after MTT assay. The format is functional, cell-based. Conditions: KB-V1. The gist of the method: as §2
Experiment [8] can be described thus: Cytotoxicity against multidrug resistant human KBH5.0 cells overexpressing BCRP after MTT assay. The class given is functional, cell-based. Conditions: KBH5.0 cell. The essentials:
as §2

The subject of experiment [9] is MDA-MB-435 (human). Description: Antitumor activity against human MDA-MB-435 cells xenografted in NCR/NU NU mouse assessed as tumor volume measured on day 7 initially dosed at 2 mg/kg, ip qd x 5/week for 2 weeks and was gradually increased to 6 mg/kg x 5/week schedule. (In general: Xenograft models place foreign cells or tissue in a host animal.)
For experiment [10], the system named is MDA-MB-435 (human). In words: Antitumor activity against human MDA-MB-435 cells xenografted in NCR/NU NU mouse assessed as tumor volume measured on day 42 initially dosed at 2 mg/kg, ip qd x 5/week for 2 weeks and was gradually increased to 6 mg/kg x 5/week schedule.
The subject of experiment [11] is MDA-MB-435 (human). Description: Antitumor activity against human MDA-MB-435 cells xenografted in NCR/NU NU mouse assessed as tumor volume measured on day 49 initially dosed at 2 mg/kg, ip qd x 5/week for 2 weeks and was gradually increased to 6 mg/kg x 5/week schedule.
Experiment [12] concerns MDA-MB-435 (human). Description: Antitumor activity against human MDA-MB-435 cells xenografted in NCR/NU NU mouse assessed as tumor volume measured on day 14 initially dosed at 2 mg/kg, ip qd x 5/week for 2 weeks and was gradually increased to 6 mg/kg x 5/week schedule.
The subject of experiment [13] is MDA-MB-435 (human). In words: Antitumor activity against human MDA-MB-435 cells xenografted in NCR/NU NU mouse assessed as tumor volume measured on day 21 initially dosed at 2 mg/kg, ip qd x 5/week for 2 weeks and was gradually increased to 6 mg/kg x 5/week schedule.
Experiment [14] deals with MDA-MB-435 (human). In words: Antitumor activity against human MDA-MB-435 cells xenografted in NCR/NU NU mouse assessed as tumor volume measured on day 28 initially dosed at 2 mg/kg, ip qd x 5/week for 2 weeks and was gradually increased to 6 mg/kg x 5/week schedule.
Experiment [15] has as its system MDA-MB-435 (human). Description: Antitumor activity against human MDA-MB-435 cells xenografted in NCR/NU NU mouse assessed as tumor volume measured on day 35 initially dosed at 2 mg/kg, ip qd x 5/week for 2 weeks and was gradually increased to 6 mg/kg x 5/week schedule.
Experiment [16] concerns MDA-MB-435 (human). Description: Antitumor activity against human MDA-MB-435 cells xenografted in NCR/NU NU mouse assessed as tumor volume measured on day 7 initially dosed at 5 mg/kg, ip qd x 5/week for 1 week and was gradually increased to 7 mg/kg x 5/week schedule.
Experiment [17] relates to MDA-MB-435 (human). In words: Antitumor activity against human MDA-MB-435 cells xenografted in NCR/NU NU mouse assessed as tumor volume measured on day 14 initially dosed at 5 mg/kg, ip qd x 5/week for 1 week and was gradually increased to 7 mg/kg x 5/week schedule.
The test system of experiment [18] is MDA-MB-435 (human). In words: Antitumor activity against human MDA-MB-435 cells xenografted in NCR/NU NU mouse assessed as tumor volume measured on day 21 initially dosed at 5 mg/kg, ip qd x 5/week for 1 week and was gradually increased to 7 mg/kg x 5/week schedule.
Experiment [19] deals with MDA-MB-435 (human). Description: Antitumor activity against human MDA-MB-435 cells xenografted in NCR/NU NU mouse assessed as tumor volume measured on day 28 initially dosed at 5 mg/kg, ip qd x 5/week for 1 week and was gradually increased to 7 mg/kg x 5/week schedule.
For experiment [20], the system named is MDA-MB-435 (human). In words: Antitumor activity against human MDA-MB-435 cells xenografted in NCR/NU NU mouse assessed as tumor volume measured on day 35 initially dosed at 5 mg/kg, ip qd x 5/week for 1 week and was gradually increased to 7 mg/kg x 5/week schedule.
For experiment [21], the system named is MDA-MB-435 (human). Description: Antitumor activity against human MDA-MB-435 cells xenografted in NCR/NU NU mouse assessed as tumor volume measured on day 42 initially dosed at 5 mg/kg, ip qd x 5/week for 1 week and was gradually increased to 7 mg/kg x 5/week schedule.
For experiment [22], the system named is MDA-MB-435 (human). Description: Antitumor activity against human MDA-MB-435 cells xenografted in NCR/NU NU mouse assessed as tumor volume measured on day 49 initially dosed at 5 mg/kg, ip qd x 5/week for 1 week and was gradually increased to 7 mg/kg x 5/week schedule.
For experiment [23], the system named is MDA-MB-435 (human). Description: Antitumor activity against human MDA-MB-435 cells xenografted in NCR/NU NU mouse assessed as tumor volume measured on day 7 initially dosed at 5 mg/kg, ip qd x 5/week for 2 weeks and was gradually increased to 6 mg/kg x 5/week for 2 weeks and adjusted to 6 mg/kg qd x 3/week for 1 week schedule.
Experiment [24] relates to MDA-MB-435 (human). Description: Antitumor activity against human MDA-MB-435 cells xenografted in NCR/NU NU mouse assessed as tumor volume measured on day 14 initially dosed at 5 mg/kg, ip qd x 5/week for 2 weeks and was gradually increased to 6 mg/kg x 5/week for 2 weeks and adjusted to 6 mg/kg qd x 3/week for 1 week schedule.
Experiment [25] concerns MDA-MB-435 (human). Description: Antitumor activity against human MDA-MB-435 cells xenografted in NCR/NU NU mouse assessed as tumor volume measured on day 21 initially dosed at 5 mg/kg, ip qd x 5/week for 2 weeks and was gradually increased to 6 mg/kg x 5/week for 2 weeks and adjusted to 6 mg/kg qd x 3/week for 1 week schedule.
Experiment [26] has as its system MDA-MB-435 (human). In words: Antitumor activity against human MDA-MB-435 cells xenografted in NCR/NU NU mouse assessed as tumor volume measured on day 28 initially dosed at 5 mg/kg, ip qd x 5/week for 2 weeks and was gradually increased to 6 mg/kg x 5/week for 2 weeks and adjusted to 6 mg/kg qd x 3/week for 1 week schedule.
Experiment [27] has as its system MDA-MB-435 (human). In words: Antitumor activity against human MDA-MB-435 cells xenografted in NCR/NU NU mouse assessed as tumor volume measured on day 35 initially dosed at 5 mg/kg, ip qd x 5/week for 2 weeks and was gradually increased to 6 mg/kg x 5/week for 2 weeks and adjusted to 6 mg/kg qd x 3/week for 1 week schedule.
Experiment [28] concerns MDA-MB-435 (human). In words: Antitumor activity against human MDA-MB-435 cells xenografted in NCR/NU NU mouse assessed as tumor volume measured on day 42 initially dosed at 5 mg/kg, ip qd x 5/week for 2 weeks and was gradually increased to 6 mg/kg x 5/week for 2 weeks and adjusted to 6 mg/kg qd x 3/week for 1 week schedule.
Experiment [29] has as its system MDA-MB-435 (human). Description: Antitumor activity against human MDA-MB-435 cells xenografted in NCR/NU NU mouse assessed as tumor volume measured on day 49 initially dosed at 5 mg/kg, ip qd x 5/week for 2 weeks and was gradually increased to 6 mg/kg x 5/week for 2 weeks and adjusted to 6 mg/kg qd x 3/week for 1 week schedule.

With `C#CCN(CCn1c(=O)c2cc(OC)c(OC)cc2c2cnc3cc4c(cc3c21)OCO4)C(C)C`, the Activity in [1] was above 10; in experiment [9], 99 mm3; in experiment [10], 310 mm3; in experiment [11], 357 mm3; in [12], 112 mm3; in experiment [13], 165 mm3. Further, the Activity in experiment [14] was 170 mm3; in experiment [15], 234 mm3. The IC50 in [2] is 65 nM; in [3], above 10000 nM; in experiment [4] it was 80 nM; in experiment [5], 3700 nM; in experiment [6], 100 nM; in experiment [7] it was 430 nM. The same compound came in with an IC50 in [8] of 70 nM.

Regarding `C#CCN(C)CCn1c(=O)c2cc(OC)c(OC)cc2c2cnc3cc4c(cc3c21)OCO4`, the Activity in experiment [1] was determined as 0.1; in [16], 144 mm3; in experiment [17], 167 mm3; in experiment [18], 218 mm3; in experiment [19], 284 mm3; in [20], 317 mm3. The Activity in experiment [21] stood at 358 mm3; in experiment [22] it was 433 mm3. The half-maximal inhibitory concentration (IC50) came out at 8 nM in [2]; 4500 nM in experiment [3]; 20 nM in experiment [4]; 400 nM in experiment [5]; 70 nM in experiment [7]; 34 nM in experiment [8].

Turning to `CCN(CC#N)CCn1c(=O)c2cc(OC)c(OC)cc2c2cnc3cc4c(cc3c21)OCO4`, the Activity in experiment [1] was below 0.2; in experiment [9] it was 100 mm3; in [10], 361 mm3; in [11], 435 mm3; in experiment [12] it was 156 mm3; in experiment [13] it was 178 mm3. The Activity in [14] turned out to be 202 mm3; in experiment [15] it was 293 mm3. Moreover, the IC50 in experiment [2] was found to be 1 nM; in experiment [3], 670 nM; in experiment [4], 1 nM; in [5], 130 nM; in experiment [6], 4 nM; in experiment [7], 34 nM. This compound also had an IC50 in [8] of 7 nM.

Regarding `COc1cc2c(=O)n(CCN(CC#N)C(C)C)c3c4cc5c(cc4ncc3c2cc1OC)OCO5`, the Activity was below 0.2 in [1]; 142 mm3 in experiment [23]; 175 mm3 in [24]; 213 mm3 in experiment [25]; 220 mm3 in [26]; 250 mm3 in experiment [27]. Moreover, the Activity in experiment [28] worked out at 286 mm3; in experiment [29], 314 mm3. Besides, the IC50 in experiment [2] worked out at 2 nM; in [3], 1300 nM; in experiment [4] it was 2 nM; in [5] it was 60 nM; in experiment [6], 6 nM; in experiment [7], 43 nM. In experiment [8], half-maximal inhibition (IC50) required 9 nM.

These data come from ChEMBL document CHEMBL1142488, “Synthesis of N-substituted 5-[2-(N-alkylamino)ethyl]dibenzo[c,h][1,6]naphthyridines as novel topoisomerase I-targeting antitumor agents” (Bioorg Med Chem, 2008).
